According to ChEMBL document CHEMBL1128218, “New alpha-thiol dipeptide dual inhibitors of angiotensin-I converting enzyme and neutral endopeptidase EC 3.4.24.11” (J Med Chem, 1995):

How the values were obtained:
[1] = target: T1, Angiotensin-converting enzyme (Oryctolagus cuniculus, UniProt P12822); assay: Evaluation of in vitro inhibitory activity against Angiotensin I converting enzyme
T1 sequence (P12822 whole entry): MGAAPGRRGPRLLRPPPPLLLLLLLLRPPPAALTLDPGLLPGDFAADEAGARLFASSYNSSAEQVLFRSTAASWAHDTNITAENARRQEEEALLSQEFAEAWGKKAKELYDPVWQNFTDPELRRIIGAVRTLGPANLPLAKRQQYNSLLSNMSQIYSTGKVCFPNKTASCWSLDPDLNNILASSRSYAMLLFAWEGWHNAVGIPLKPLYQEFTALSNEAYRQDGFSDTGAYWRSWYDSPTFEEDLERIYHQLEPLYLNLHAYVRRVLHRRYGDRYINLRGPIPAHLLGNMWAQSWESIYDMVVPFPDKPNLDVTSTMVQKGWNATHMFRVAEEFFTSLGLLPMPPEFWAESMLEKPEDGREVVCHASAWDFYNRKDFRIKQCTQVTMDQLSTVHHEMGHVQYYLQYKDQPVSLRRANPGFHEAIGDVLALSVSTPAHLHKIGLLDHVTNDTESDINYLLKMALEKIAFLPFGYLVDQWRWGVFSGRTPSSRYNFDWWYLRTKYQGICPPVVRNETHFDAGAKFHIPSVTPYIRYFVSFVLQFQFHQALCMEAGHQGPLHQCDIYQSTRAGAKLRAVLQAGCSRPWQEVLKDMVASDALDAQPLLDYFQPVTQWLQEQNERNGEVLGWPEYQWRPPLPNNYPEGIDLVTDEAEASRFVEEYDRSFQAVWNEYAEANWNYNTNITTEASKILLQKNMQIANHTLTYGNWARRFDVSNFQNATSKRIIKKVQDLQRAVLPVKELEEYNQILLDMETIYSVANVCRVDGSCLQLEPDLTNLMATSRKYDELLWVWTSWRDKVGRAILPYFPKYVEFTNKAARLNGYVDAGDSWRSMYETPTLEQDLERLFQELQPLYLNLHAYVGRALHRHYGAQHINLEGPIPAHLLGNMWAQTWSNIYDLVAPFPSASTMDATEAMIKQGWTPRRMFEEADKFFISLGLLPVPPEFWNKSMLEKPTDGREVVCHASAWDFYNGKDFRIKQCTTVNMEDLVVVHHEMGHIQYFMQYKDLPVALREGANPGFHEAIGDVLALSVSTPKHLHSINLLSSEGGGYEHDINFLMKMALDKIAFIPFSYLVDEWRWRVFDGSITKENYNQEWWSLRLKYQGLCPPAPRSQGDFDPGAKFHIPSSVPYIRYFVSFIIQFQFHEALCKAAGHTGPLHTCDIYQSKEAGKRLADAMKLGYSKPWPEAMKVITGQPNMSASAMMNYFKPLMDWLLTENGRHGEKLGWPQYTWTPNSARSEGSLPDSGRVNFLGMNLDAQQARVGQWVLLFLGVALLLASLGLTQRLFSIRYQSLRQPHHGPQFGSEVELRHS
Summary of the method: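 Rabbit lung ACE in 300 mM NaCl, 100 mM KH2PO4 (pH 8.3). Enzyme and drug mixed, then hippurylhistidylleucine (2 mg/mL stock) added and incubated 75 min at room temperature. Stopped with 1 N NaOH, o-phthalaldehyde added for 10 min at 25 °C, acidified with HCl, OD read at 360 nm.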

[2] = target: T2, Angiotensin-converting enzyme (Rattus norvegicus) (UniProt P47820); assay: Evaluation of plasma inhibition of Angiotensin I converting enzyme activity in conscious rat 6 hours after intravenous administration at a dose of 10 mg/kg; format: functional, organism-based; design: dose 10 mg/kg
T2 sequence (whole entry): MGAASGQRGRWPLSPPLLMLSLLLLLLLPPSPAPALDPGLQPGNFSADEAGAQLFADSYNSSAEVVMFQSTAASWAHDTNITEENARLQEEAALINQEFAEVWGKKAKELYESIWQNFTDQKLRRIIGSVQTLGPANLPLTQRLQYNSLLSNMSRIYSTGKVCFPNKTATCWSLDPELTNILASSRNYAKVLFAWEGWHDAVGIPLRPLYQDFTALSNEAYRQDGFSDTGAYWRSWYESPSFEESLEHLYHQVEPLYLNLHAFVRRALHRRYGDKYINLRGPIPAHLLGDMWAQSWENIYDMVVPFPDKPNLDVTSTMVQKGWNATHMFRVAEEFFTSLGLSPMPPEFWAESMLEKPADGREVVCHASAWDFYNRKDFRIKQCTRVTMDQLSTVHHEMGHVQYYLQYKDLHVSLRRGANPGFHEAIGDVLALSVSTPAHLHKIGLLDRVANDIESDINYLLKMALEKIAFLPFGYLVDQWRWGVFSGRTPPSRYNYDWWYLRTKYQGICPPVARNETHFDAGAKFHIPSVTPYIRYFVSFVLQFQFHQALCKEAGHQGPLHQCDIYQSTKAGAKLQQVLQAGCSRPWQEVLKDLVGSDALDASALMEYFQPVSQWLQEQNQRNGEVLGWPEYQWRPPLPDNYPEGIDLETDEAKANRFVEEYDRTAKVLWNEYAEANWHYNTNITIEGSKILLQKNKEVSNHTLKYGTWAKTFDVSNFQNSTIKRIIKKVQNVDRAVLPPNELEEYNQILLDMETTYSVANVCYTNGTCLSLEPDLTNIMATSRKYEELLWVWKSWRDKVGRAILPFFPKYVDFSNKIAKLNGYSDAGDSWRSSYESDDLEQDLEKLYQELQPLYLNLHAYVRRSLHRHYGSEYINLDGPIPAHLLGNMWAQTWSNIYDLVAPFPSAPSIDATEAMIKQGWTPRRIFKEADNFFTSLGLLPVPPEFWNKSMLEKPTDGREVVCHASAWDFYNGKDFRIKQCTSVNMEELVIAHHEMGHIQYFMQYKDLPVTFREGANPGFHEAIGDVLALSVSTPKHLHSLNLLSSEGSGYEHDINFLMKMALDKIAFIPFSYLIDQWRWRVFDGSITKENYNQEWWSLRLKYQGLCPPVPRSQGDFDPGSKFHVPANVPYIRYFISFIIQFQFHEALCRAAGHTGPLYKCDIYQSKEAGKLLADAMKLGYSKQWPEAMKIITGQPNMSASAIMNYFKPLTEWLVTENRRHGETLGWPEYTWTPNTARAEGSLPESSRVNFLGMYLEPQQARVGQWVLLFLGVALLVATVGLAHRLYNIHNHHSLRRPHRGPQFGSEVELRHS
Summary of the method: (§1)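 Male conscious normotensive Sprague-Dawley rats (275-390 g) fitted the day before with femoral arterial and venous catheters under methohexital anesthesia. Three angiotensin-I challenges (300 ng/kg iv) given as baseline. Compound given iv, ia or po (12.3 mg/kg po dose in 3% cornstarch at 1 mg/mL), then AI challenges repeated at set times. Pressor response compared with the mean baseline response and expressed as % inhibition.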

[3] = target: T2, Angiotensin-converting enzyme (Rattus norvegicus); assay: Evaluation of plasma inhibition of Angiotensin I converting enzyme activity in conscious rat 2 hour after oral administration at a dose of 10 mg/kg; format: functional, organism-based; design: dose 10 mg/kg
[4] = target: T2, Angiotensin-converting enzyme (Rattus norvegicus); assay: Evaluation of plasma inhibition of Angiotensin I converting enzyme activity in conscious rat 4 hour after oral administration at a dose of 10 mg/kg; format: functional, organism-based; design: dose 10 mg/kg
[5] = target: T2, Angiotensin-converting enzyme (Rattus norvegicus); assay: Evaluation of plasma inhibition of Angiotensin I converting enzyme activity in conscious rat 6 hour after oral administration at a dose of 10 mg/kg; format: functional, organism-based; design: dose 10 mg/kg; summary of the method: as §1

| Compound | IC50 [1] | inhibition [2] | inhibition [3] | inhibition [4] | inhibition [5] |
| --- | --- | --- | --- | --- | --- |
| CC(C)[C@H](S)C(=O)NC1(C(=O)N[C@@H](Cc2ccccn2)C(=O)O)CCCC1 | 35 nM | 17% | – | – | – |
| CC(C)[C@H](S)C(=O)NC(C)(C)C(=O)N[C@@H](Cc1ccc(O)cc1)C(=O)O | 15 nM | 67% | – | – | – |
| CC(C)[C@H](S)C(=O)NC1(C(=O)N[C@@H](Cc2cccs2)C(=O)O)CCCC1 | 18 nM | 29% | – | – | – |
| CC(C)[C@H](S)C(=O)NC1(C(=O)N[C@@H](Cc2ccc(O)cc2)C(=O)O)CCOCC1 | 11 nM | – | – | – | – |
| CC(C)[C@H](S)C(=O)NC1(C(=O)N[C@@H](Cc2ccc(O)cc2)C(=O)O)CCCC1 | 7 nM | 68% | 59% | 36% | 15% |
| CC(C)[C@H](S)C(=O)NC1(C(=O)N[C@@H](Cc2c[nH]c3ccccc23)C(=O)O)CCCC1 | 10 nM | 82% | 50% | 29% | 26% |
| CC(C)[C@H](S)C(=O)NC1(C(=O)N[C@@H](Cc2ccc(F)cc2)C(=O)O)CCCC1 | 24 nM | 28% | – | – | – |
| CC(C)[C@H](S)C(=O)NC1(C(=O)N[C@@H](Cc2ccc(O)cc2)C(=O)O)CC1 | 15 nM | 17% | – | – | – |
| CC(C)[C@H](S)C(=O)NC1(C(=O)N[C@@H](CCc2ccccc2)C(=O)O)CCCC1 | 30 nM | 75% | – | – | – |
| CC(C)[C@H](S)C(=O)NC1(C(=O)N[C@@H](Cc2ccsc2)C(=O)O)CCCC1 | 11 nM | 71% | – | – | – |
| CC(C)[C@H](S)C(=O)NC1(C(=O)N[C@@H](Cc2ccc(O)cc2)C(=O)O)Cc2ccccc2C1 | 26 nM | 9% | – | – | – |
| O=C(O)[C@H](Cc1ccc(O)cc1)NC(=O)C1(NC(=O)[C@@H](S)Cc2ccccc2)CCCC1 | 22 nM | 17% | – | – | – |
| O=C(CS)NC1(C(=O)N[C@@H](Cc2ccc(O)cc2)C(=O)O)CCCC1 | 58 nM | – | – | – | – |
